ChEMBL document CHEMBL1148401, “Synthesis and structure-activity relationships of novel arylpiperazines as potent and selective agonists of the melanocortin subtype-4 receptor” (J Med Chem, 2004)

Assays:
[1] = target: T1, Melanocortin receptor 4 (Homo sapiens, UniProt P32245); test: Binding affinity towards human melanocortin 4 receptor using [125I]NDP-alpha-MSH as a radioligand in HEK293 cells; type: cell-based
Summary of the method: (§1)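 Membranes from HEK293 cells stably expressing human MC1, MC3, MC4 or MC5 receptor, 0.5-5.0 µg protein, with 100 pM ¹²⁵I-NDP-α-MSH and WGA SPA beads. Buffer 25 mM HEPES pH 7.5, 10 mM CaCl₂, 0.3% BSA. Compound 30 µM to 300 pM. 10 h at room temperature, scintillation counting. Four-parameter logistic IC50 converted to Ki by Cheng-Prusoff; n = 2 or 4, ± SEM.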

[2] = target: T1, Melanocortin receptor 4; test: Agonistic potency towards human melanocortin 4 receptor, determined by 50% maximum cAMP release; type: functional
Summary of the method: (§2)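 HEK293 cells stably expressing human MC3 or MC4 receptor, suspended in HBSS/0.1% BSA/10 mM HEPES at 1 × 10⁶ cells/mL. Compound serial dilutions 10 µM to 0.1 nM; NDP-α-MSH control agonist 100 nM to 1 pM. 20 min at 37 °C, quenched with sodium acetate/Triton X-100. cAMP by SPA competition with ¹²⁵I-cAMP, 12 h. EC50 at 50% maximal cAMP release, n = 2, ± SEM.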

[3] = Tmax in fischer rats at 30 mg/kg dose, administered orally; details: rat, in vivo, po
[4] = Oral bioavailability in fischer rats at 30 mg/kg dose, administered perorally; type: ADME, organism-based; details: rat, in vivo, read-out: Bioavailabiility
Summary of the method: (§3)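 Fischer 344 rats, n = 3 per route: 5 mg/kg iv, or 30 mg/kg by gavage in 10% acacia. Retro-orbital blood into heparinized syringes at 0.5, 1, 2, 6 h after oral dosing and 0.083, 1, 2, 4, 6, 8, 24 h after iv dosing. Plasma stored at -70 °C and quantified by electrospray LC/MS/MS against standards by least-squares regression.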

[5] = target: T2, Melanocortin receptor 3 (Homo sapiens, UniProt P41968); test: Agonistic potency towards human Melanocortin 3 receptor (MC3R) was determined by 50% maximum cAMP release; type: functional; summary of the method: as §2
[6] = target: Melanocortin receptor 5 (Homo sapiens, UniProt P33032); test: Binding affinity towards human Melanocortin 5 receptor (MC5R) using [125I]NDP-alpha-MSH as a radioligand in membranes of HEK 293 cells; type: cell membranes, HEK293; summary of the method: as §1
[7] = Volume distribution in fischer rats at 5 mg/kg dose, administered intravenously; type: ADME, organism-based; set-up: dose 5 mg/kg, route intravenous; details: rat, in vivo, iv, read-out: Volume distribution; summary of the method: as §3
[8] = Half-life in fischer rats at 5 mg/kg dose, administered intravenously; type: ADME, organism-based; set-up: dose 5 mg/kg, route intravenous; details: rat, in vivo, iv; summary of the method: as §3
[9] = Clearance in fischer rats at 5 mg/kg dose, administered intravenously; type: ADME, organism-based; set-up: dose 5 mg/kg, route intravenous; details: rat, in vivo, iv; summary of the method: as §3
[10] = target: T2, Melanocortin receptor 3; test: Binding affinity towards human Melanocortin 3 receptor (MC3R) using [125I]NDP-alpha-MSH as a radioligand in membranes of HEK 293 cells; type: cell membranes, HEK293; summary of the method: as §1
[11] = target: Melanocyte-stimulating hormone receptor (Homo sapiens, UniProt Q01726); test: Binding affinity towards human Melanocortin 1 receptor (MC1R) using [125I]NDP-alpha-MSH as a radioligand in membranes of HEK 293 cells; type: cell membranes, HEK293; summary of the method: as §1
Melanocyte-stimulating hormone receptor, sequence (Q01726 whole entry): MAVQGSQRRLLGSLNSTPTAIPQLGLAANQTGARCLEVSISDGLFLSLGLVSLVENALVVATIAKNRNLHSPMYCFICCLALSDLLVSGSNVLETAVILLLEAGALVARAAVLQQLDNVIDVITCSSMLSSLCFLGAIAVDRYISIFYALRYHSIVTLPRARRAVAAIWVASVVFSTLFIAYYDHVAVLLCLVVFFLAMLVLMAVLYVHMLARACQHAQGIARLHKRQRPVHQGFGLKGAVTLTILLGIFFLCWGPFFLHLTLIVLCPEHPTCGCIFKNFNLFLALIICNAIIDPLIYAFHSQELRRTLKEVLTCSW

Melanocortin receptor 5, sequence (P33032 whole entry): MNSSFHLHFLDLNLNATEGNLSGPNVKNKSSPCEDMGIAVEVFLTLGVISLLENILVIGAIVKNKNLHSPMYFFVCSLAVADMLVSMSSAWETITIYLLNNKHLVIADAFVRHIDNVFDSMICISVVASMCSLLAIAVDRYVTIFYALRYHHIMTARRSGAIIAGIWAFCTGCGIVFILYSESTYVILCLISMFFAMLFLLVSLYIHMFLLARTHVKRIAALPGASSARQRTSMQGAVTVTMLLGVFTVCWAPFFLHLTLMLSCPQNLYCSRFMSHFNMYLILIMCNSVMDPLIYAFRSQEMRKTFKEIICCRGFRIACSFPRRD
T2 sequence (P41968 whole entry): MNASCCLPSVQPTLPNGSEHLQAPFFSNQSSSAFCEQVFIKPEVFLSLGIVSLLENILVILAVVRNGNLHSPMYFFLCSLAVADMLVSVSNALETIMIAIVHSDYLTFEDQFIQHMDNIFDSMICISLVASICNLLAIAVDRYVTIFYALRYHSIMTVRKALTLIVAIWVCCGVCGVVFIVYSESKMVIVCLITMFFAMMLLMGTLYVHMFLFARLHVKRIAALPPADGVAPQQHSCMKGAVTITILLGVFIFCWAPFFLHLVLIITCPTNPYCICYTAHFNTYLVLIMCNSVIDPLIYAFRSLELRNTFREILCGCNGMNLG
T1 sequence (P32245 whole entry): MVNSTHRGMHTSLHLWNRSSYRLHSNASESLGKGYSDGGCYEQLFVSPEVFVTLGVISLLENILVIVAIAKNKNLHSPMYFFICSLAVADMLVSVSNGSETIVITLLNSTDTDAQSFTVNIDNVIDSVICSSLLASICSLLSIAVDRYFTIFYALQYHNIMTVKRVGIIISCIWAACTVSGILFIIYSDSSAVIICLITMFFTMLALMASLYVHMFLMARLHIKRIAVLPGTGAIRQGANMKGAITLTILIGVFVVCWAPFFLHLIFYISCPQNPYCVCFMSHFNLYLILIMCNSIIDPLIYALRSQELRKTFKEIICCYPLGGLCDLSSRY

What does the source list for `O=C(N[C@H](Cc1ccc(Cl)cc1)C(=O)N1CCN(c2ccccc2OCc2ccccc2)CC1)[C@H]1Cc2ccccc2CN1`?
Ki [1]: 640 nM; EC50 [2]: 150 nM

What does the source list for `CN(C)CCOc1ccccc1N1CCN(C(=O)[C@@H](Cc2ccc(Cl)cc2)NC(=O)[C@H]2Cc3ccccc3CN2)CC1`?
Ki [1]: 230 nM; EC50 [2]: 98 nM

With `Cc1nccn1Cc1ccccc1N1CCN(C(=O)[C@@H](Cc2ccc(Cl)cc2)NC(=O)[C@H]2Cc3ccccc3CN2)CC1` as the compound, how does the Ki [1] read?
The Ki was 140 nM.

And the EC50 [2]?
The EC50 was 21 nM.

With `CC(C)Oc1ccccc1N1CCN(C(=O)[C@@H](Cc2ccc(Cl)cc2)NC(=O)[C@H]2Cc3ccccc3CN2)CC1` as the compound, how does the Ki [1] read?
Its Ki is 460 nM.

What about the EC50 [2] of the same compound?
Its EC50 is 93 nM.

Which Ki [1] does the source give for `Nc1ccccc1N1CCN(C(=O)[C@@H](Cc2ccc(Cl)cc2)NC(=O)[C@H]2Cc3ccccc3CN2)CC1` here?
Its Ki is 1700 nM.

What about the EC50 [2] of the same compound?
The EC50 was 200 nM.

With `O=C(N[C@H](Cc1ccc(Cl)cc1)C(=O)N1CCN(c2ccccc2Oc2ccccc2)CC1)[C@H]1Cc2ccccc2CN1` as the compound, how does the Ki [1] read?
The Ki was 640 nM.

What about the EC50 [2] of the same compound?
Its EC50 is 400 nM.

With `COc1ccccc1N1CCN(C(=O)[C@@H](Cc2ccc(Cl)cc2)NC(=O)[C@H]2Cc3ccccc3CN2)CC1` as the compound, how does the Ki [1] read?
Its Ki is 1100 nM.

And the EC50 [2]?
Its EC50 is 71 nM.

Which Ki [1] does the source give for `O=C(N[C@H](Cc1ccc(Cl)cc1)C(=O)N1CCN(c2ccccc2[N+](=O)[O-])CC1)[C@H]1Cc2ccccc2CN1` here?
Its Ki is 2400 nM.

And the EC50 [2]?
The EC50 was 210 nM.

With `CS(=O)(=O)Nc1ccccc1N1CCN(C(=O)[C@@H](Cc2ccc(Cl)cc2)NC(=O)[C@H]2Cc3ccccc3CN2)CC1` as the compound, how does the Tmax [3] read?
The Tmax was 3 h.

And the bioavailability [4]?
Its bioavailability is 30%.

What about the EC50 [5] of the same compound?
The EC50 was 2000 nM.

And the Ki [6]?
The Ki was 1200 nM.

What about the Ki [1] of the same compound?
The Ki was 220 nM.

What about the Vd [7] of the same compound?
Its Vd is 4.5 L/kg.

And the half-life [8]?
The half-life was 1.7 h.

What about the clearance [9] of the same compound?
The clearance was 43 mL/min/kg.

And the Ki [10]?
Its Ki is 8800 nM.

What about the EC50 [2] of the same compound?
Its EC50 is 16 nM.

What about the Ki [11] of the same compound?
Its Ki is 12000 nM.

Which Ki [1] does the source give for `Cc1ccccc1N1CCN(C(=O)[C@@H](Cc2ccc(Cl)cc2)NC(=O)[C@H]2Cc3ccccc3CN2)CC1` here?
Its Ki is 1700 nM.

And the EC50 [2]?
The EC50 was 1300 nM.

What does the source list for `CCCN(CCC)Cc1ccccc1N1CCN(C(=O)[C@@H](Cc2ccc(Cl)cc2)NC(=O)[C@H]2Cc3ccccc3CN2)CC1`?
Ki [1]: 35 nM; EC50 [2]: 8 nM

Which EC50 [5] does the source give for `CN(C)Cc1ccccc1N1CCN(C(=O)[C@@H](Cc2ccc(Cl)cc2)NC(=O)[C@H]2Cc3ccccc3CN2)CC1` here?
The EC50 was 1800 nM.

What about the Ki [6] of the same compound?
Its Ki is 1400 nM.

And the Ki [1]?
The Ki was 60 nM.

What about the Ki [10] of the same compound?
Its Ki is 7000 nM.

And the EC50 [2]?
The EC50 was 7 nM.

And the Ki [11]?
The Ki was over 20000 nM.

What does the source list for `O=C(N[C@H](Cc1ccc(Cl)cc1)C(=O)N1CCN(c2ccccc2CN2CCCCC2)CC1)[C@H]1Cc2ccccc2CN1`?
Ki [1]: 27 nM; EC50 [2]: 37 nM

What does the source list for `O=C(N[C@H](Cc1ccc(Cl)cc1)C(=O)N1CCN(c2ccccc2CN2CCCC2)CC1)[C@H]1Cc2ccccc2CN1`?
Ki [1]: 24 nM; EC50 [2]: 39 nM

With `C[C@@H](O)c1ccccc1N1CCN(C(=O)[C@@H](Cc2ccc(Cl)cc2)NC(=O)[C@H]2Cc3ccccc3CN2)CC1` as the compound, how does the Ki [1] read?
The Ki was 340 nM.

And the EC50 [2]?
Its EC50 is 44 nM.

Which results are given for `C[C@H](O)c1ccccc1N1CCN(C(=O)[C@@H](Cc2ccc(Cl)cc2)NC(=O)[C@H]2Cc3ccccc3CN2)CC1`?
Ki [1]: 350 nM; EC50 [2]: 34 nM

Which Ki [1] does the source give for `O=C(N[C@H](Cc1ccc(Cl)cc1)C(=O)N1CCN(c2ccccc2)CC1)[C@H]1Cc2ccccc2CN1` here?
Its Ki is 6600 nM.

What about the EC50 [2] of the same compound?
The EC50 was 360 nM.

Which Ki [1] does the source give for `O=C(N[C@H](Cc1ccc(Cl)cc1)C(=O)N1CCN(c2ccccc2O)CC1)[C@H]1Cc2ccccc2CN1` here?
The Ki was 1900 nM.

And the EC50 [2]?
The EC50 was 490 nM.

With `CC(C)c1ccccc1N1CCN(C(=O)[C@@H](Cc2ccc(Cl)cc2)NC(=O)[C@H]2Cc3ccccc3CN2)CC1` as the compound, how does the Ki [1] read?
The Ki was 720 nM.

And the EC50 [2]?
The EC50 was 110 nM.

Which Ki [1] does the source give for `Cn1ccnc1COc1ccccc1N1CCN(C(=O)[C@@H](Cc2ccc(Cl)cc2)NC(=O)[C@H]2Cc3ccccc3CN2)CC1` here?
The Ki was 530 nM.

And the EC50 [2]?
The EC50 was 140 nM.

With `CCc1ccccc1N1CCN(C(=O)[C@@H](Cc2ccc(Cl)cc2)NC(=O)[C@H]2Cc3ccccc3CN2)CC1` as the compound, how does the Ki [1] read?
Its Ki is 1300 nM.

What about the EC50 [2] of the same compound?
Its EC50 is 145 nM.

For `Cn1ccnc1Cc1ccccc1N1CCN(C(=O)[C@@H](Cc2ccc(Cl)cc2)NC(=O)[C@H]2Cc3ccccc3CN2)CC1`, which Ki [1] is on record?
Its Ki is 170 nM.

What about the EC50 [2] of the same compound?
Its EC50 is 44 nM.

Which Ki [1] does the source give for `CS(=O)(=O)NCc1ccccc1N1CCN(C(=O)[C@@H](Cc2ccc(Cl)cc2)NC(=O)[C@H]2Cc3ccccc3CN2)CC1` here?
Its Ki is 210 nM.

What about the EC50 [2] of the same compound?
The EC50 was 48 nM.

With `O=C(N[C@H](Cc1ccc(Cl)cc1)C(=O)N1CCN(c2ccccc2CO)CC1)[C@H]1Cc2ccccc2CN1` as the compound, how does the Ki [1] read?
The Ki was 630 nM.

What about the EC50 [2] of the same compound?
The EC50 was 150 nM.

For `O=C(N[C@H](Cc1ccc(Cl)cc1)C(=O)N1CCN(c2ccccc2Cn2ccnc2)CC1)[C@H]1Cc2ccccc2CN1`, which EC50 [5] is on record?
Its EC50 is 1600 nM.

And the Ki [6]?
The Ki was 700 nM.

And the Ki [1]?
The Ki was 110 nM.

And the Ki [10]?
Its Ki is 3600 nM.

And the EC50 [2]?
The EC50 was 14 nM.

What about the Ki [11] of the same compound?
The Ki was 4000 nM.

With `CN(C)c1ccccc1N1CCN(C(=O)[C@@H](Cc2ccc(Cl)cc2)NC(=O)[C@H]2Cc3ccccc3CN2)CC1` as the compound, how does the Ki [1] read?
Its Ki is 1100 nM.

And the EC50 [2]?
The EC50 was 44 nM.

Which Ki [1] does the source give for `CCOc1ccccc1N1CCN(C(=O)[C@@H](Cc2ccc(Cl)cc2)NC(=O)[C@H]2Cc3ccccc3CN2)CC1` here?
The Ki was 570 nM.

What about the EC50 [2] of the same compound?
The EC50 was 40 nM.

For `CCN(CC)Cc1ccccc1N1CCN(C(=O)[C@@H](Cc2ccc(Cl)cc2)NC(=O)[C@H]2Cc3ccccc3CN2)CC1`, which Ki [1] is on record?
The Ki was 34 nM.

And the EC50 [2]?
Its EC50 is 14 nM.
